# Experimental data taken from ChEMBL document CHEMBL4219238, “Design, synthesis, molecular modelling and in vitro cytotoxicity analysis of novel carbamate derivatives as inhibitors of Monoacylglycerol lipase” (Bioorg Med Chem, 2018).
# Calls of active or inactive are those of the source. The rule behind the calls is not given here.
# Legend:
# Monoglyceride lipase = target: T1, Monoglyceride lipase (Mus musculus, UniProt O35678); test: Inhibition of MAGL in mouse B16-F10 cells using 7-HRA as substrate preincubated for 60 mins followed by substrate addition measured every 2.5 mins for 2 hrs by fluorescence assay; format: cell-based; conditions: read-out: IC50
# T1 sequence (O35678 whole entry): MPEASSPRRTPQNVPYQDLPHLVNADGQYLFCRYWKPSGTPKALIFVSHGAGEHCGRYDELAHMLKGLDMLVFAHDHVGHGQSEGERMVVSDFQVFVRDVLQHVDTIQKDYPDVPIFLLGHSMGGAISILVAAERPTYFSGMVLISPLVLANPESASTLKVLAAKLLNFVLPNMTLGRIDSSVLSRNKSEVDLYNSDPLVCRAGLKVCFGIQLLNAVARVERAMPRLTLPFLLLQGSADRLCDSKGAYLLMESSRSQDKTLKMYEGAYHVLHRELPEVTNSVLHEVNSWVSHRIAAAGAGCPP
# B16-F10 [1] = test: Induction of apoptosis in mouse B16F10 cells assessed as live cells at 10 uM after 48 hrs by Annexin V-FITC/propidium iodide staining based flow cytometry (reference value: 88.04%); format: functional
# B16-F10 [2] = test: Induction of apoptosis in mouse B16F10 cells assessed as early apoptotic cells at 10 uM after 48 hrs by Annexin V-FITC/propidium iodide staining based flow cytometry (reference value: 1.75%); format: functional
# B16-F10 [3] = test: Induction of apoptosis in mouse B16F10 cells assessed as late apoptotic cells at 10 uM after 48 hrs by Annexin V-FITC/propidium iodide staining based flow cytometry (reference value: 7.39%); format: functional
# B16-F10 [4] = test: Antiproliferative activity against mouse B16F10 cells at 35 to 75 nM after 48 hrs by Cyto Tracker red dye based flow cytometry; format: functional, cell-based
# Procedure, shortened: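 B16-F10 cells (Iscove's medium, 10% heat-inactivated FBS, 37 °C, 5% CO2) exposed to compound or DMSO for 48 h, stained with CytoTrack Red 628/643 and analysed by flow cytometry. Proliferation index (average number of cells that an initial cell became) expressed as fold change over DMSO control; n = 3; one-way ANOVA with Tukey post-test.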
# B16-F10 [5] = test: Induction of apoptosis in mouse B16F10 cells assessed as early apoptotic cells at 35 nM after 48 hrs by Annexin V-FITC/propidium iodide staining based flow cytometry (reference value: 1.43%); format: functional
# B16-F10 [6] = test: Induction of apoptosis in mouse B16F10 cells assessed as late apoptotic cells at 35 nM after 48 hrs by Annexin V-FITC/propidium iodide staining based flow cytometry (reference value: 13.54%); format: functional
# B16-F10 [7] = test: Induction of apoptosis in mouse B16F10 cells assessed as early apoptotic cells at 75 nM after 48 hrs by Annexin V-FITC/propidium iodide staining based flow cytometry (reference value: 1.43%); format: functional
# B16-F10 [8] = test: Induction of apoptosis in mouse B16F10 cells assessed as late apoptotic cells at 75 nM after 48 hrs by Annexin V-FITC/propidium iodide staining based flow cytometry (reference value: 13.54%); format: functional
# B16-F10 [9] = test: Effect on MAGL mRNA expression in mouse B16F10 cells by RT-PCR method; format: functional
# B16-F10 [10] = test: Effect on ABHD6 mRNA expression in mouse B16F10 cells by RT-PCR method; format: functional
# B16-F10 [11] = test: Effect on ABHD12 mRNA expression in mouse B16F10 cells by RT-PCR method; format: functional
# [12] = Induction of apoptosis in HEK293T cells assessed as live cells at 10 uM after 48 hrs by Annexin V-FITC/propidium iodide staining based flow cytometry (reference value: 82.43%); format: cell-based, HEK-293T; conditions: human, read-out: Activity
# Procedure, shortened: (§1)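 HEK293T (DMEM with 10% FBS) or MCF7 (DMEM/Ham's F-12 1:1, 10% FBS) cells treated 48 h with 10 μM compound or DMSO. Staining with Alexa Fluor 488 annexin V plus 5 μg/ml PI in HEPES/NaCl/CaCl2 binding buffer; 10,000 cells per sample read by flow cytometry; n = 3, mean ± S.E.M.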
# HEK-293T [13] = test: Induction of apoptosis in HEK293T cells assessed as late apoptotic cells at 10 uM after 48 hrs by Annexin V-FITC/propidium iodide staining based flow cytometry (reference value: 2.07%); format: cell-based; conditions: human; procedure, shortened: as §1
# HEK-293T [14] = test: Induction of apoptosis in HEK293T cells assessed as necrotic cells at 10 uM after 48 hrs by Annexin V-FITC/propidium iodide staining based flow cytometry (reference value: 8.09%); format: cell-based; conditions: human; procedure, shortened: as §1
# MCF7 [15] = test: Induction of apoptosis in human MCF7 cells assessed as late apoptotic cells at 10 uM after 48 hrs by Annexin V-FITC/propidium iodide staining based flow cytometry (reference value: 8.84%); format: functional; procedure, shortened: as §1
# MCF7 [16] = test: Induction of apoptosis in human MCF7 cells at 10 uM after 48 hrs in presence of MAGL inhibitor JZL184 by Annexin V-FITC/propidium iodide staining based flow cytometry; format: functional, cell-based
# [17] = target: T2, Monoglyceride lipase (Homo sapiens) (UniProt Q99685); test: Inhibition of MAGL in human MCF7 cells at 10 uM using 7-HRA as substrate preincubated for 6 hrs followed by substrate addition by fluorescence assay; format: cell-based
# T2 sequence (whole entry): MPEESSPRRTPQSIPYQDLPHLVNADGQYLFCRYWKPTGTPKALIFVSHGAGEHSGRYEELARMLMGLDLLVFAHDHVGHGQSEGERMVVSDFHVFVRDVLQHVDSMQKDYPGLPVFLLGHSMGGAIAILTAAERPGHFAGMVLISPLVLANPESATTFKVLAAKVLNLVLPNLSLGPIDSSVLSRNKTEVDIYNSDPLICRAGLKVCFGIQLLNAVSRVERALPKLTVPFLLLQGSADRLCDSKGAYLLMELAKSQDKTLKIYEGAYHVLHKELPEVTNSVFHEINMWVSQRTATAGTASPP
# Procedure, shortened: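 MCF7 cells cultured 6 h with 10 μM compound or DMSO, then lysed; MAGL activity measured on total cell lysate using the 7-HRA fluorogenic assay.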
structure (smiles),measurement,setting,value
O=C(Nc1cccc(-c2ccc(C(F)(F)F)cc2)c1)OCc1ccco1,IC50,Monoglyceride lipase,13.2 µM
same,Activity,B16-F10 [1],17.8%
same,Activity,B16-F10 [2],3.87%
same,Activity,B16-F10 [3],64.08%
same,Activity,B16-F10 [4],Active
same,Activity,B16-F10 [5],1.9%
same,Activity,B16-F10 [6],29.37%
same,Activity,B16-F10 [7],2.44%
same,Activity,B16-F10 [8],30.39%
same,deltaCT,B16-F10 [9],11.05
same,deltaCT,B16-F10 [10],10.73
same,deltaCT,B16-F10 [11],16.84
same,"viability at 48 h, 10 µM",[12],81.4%
same,Activity,HEK-293T [13],2.1%
same,Activity,HEK-293T [14],8.4%
same,Activity,MCF7 [15],25.63%
same,Activity,MCF7 [16],Active
same,inhibition,[17],Active
